In general, IC50 refers to the midpoint of a concentration-inhibition curve.

For assay [1], the system named is Rattus norvegicus. Description: Effective dose for apomorphine induced circling behavior was determined in rats after subcutaneous administration of the compound. In kind it is functional.
The subject of assay [2] is Monkey. The assay is described as follows: Antagonist action in tail-flick antagonism vs morphine, in rhesus monkeys. Compound was injected subcutaneously; Not active. In kind it is functional, organism-based. The following applies: Cercopithecidae.
Assay [3] deals with T1, D(2) dopamine receptor (Rattus norvegicus, UniProt P61169). Description: Neuroleptic activity in terms of [3H]spiroperidol binding to Dopamine receptor D2 in rat striatal membrane. In kind it is cell membranes. In a few lines:
(§1)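 Striatal membranes from male Sprague-Dawley rats (1.4 mg protein/mL) were used in 50 mM Tris-HCl pH 7.1 with 0.1% ascorbate, 10 μM pargyline, 120 mM NaCl, 5 mM KCl and 1 mM each of CaCl2 and MgCl2. Incubation was with […], 20 min at 37 °C. Nonspecific binding was defined by 10⁻⁶ M haloperidol, with filtration and scintillation counting.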

For assay [4], the system named is Rattus norvegicus. The assay is described as follows: Antagonist and antinociceptive profile was evaluated in a paraphenylquinone assay after subcutaneous injection. The format is functional.
The species named for assay [5] is Rattus norvegicus. The assay is described as follows: Tail-flick assay was performed to determine antinociceptive profile of the compound. The format is functional. Details: unit not given here. A general note: In hot-plate and tail-flick tests a longer latency is read as antinociception.
The species entered for assay [6] is Rattus norvegicus. Description: Agonist/antagonist and antinociceptive profile was assessed in a hotplate assay. The format is functional.
For assay [7], the target named is T2, Mu-type opioid receptor (Rattus norvegicus, UniProt P33535). Description: Opioid activity in terms of inhibition of [3H]dihydromorphine binding to Opioid receptor mu 1 in rat brain membrane. The format is cell membranes. The method, boiled down: (§2)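 Whole-brain membranes, cerebellum removed, from male Sprague-Dawley rats (1 mg protein/mL) in 50 mM Tris-HCl pH 7.4 were preincubated 60 min at 25 °C. [3H]dihydromorphine was added to a […], with varying drug concentrations, for 60 min at 25 °C. Nonspecific binding was defined by 10⁻⁵ M naloxone, with GF/B filtration and scintillation counting.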

Assay [8] has as its system Monkey. Description: Antagonist action in tail-flick antagonism vs morphine, in rhesus monkeys. Compound was injected subcutaneously. In kind it is functional. The settings on record: Cercopithecidae, in Macaca mulatta, sc.
The target in assay [9] is T2, Mu-type opioid receptor. The assay is described as follows: Opioid activity in terms of inhibition of [3H]dihydromorphine binding to opioid receptor mu in rat brain membrane. The format is cell membranes. In a few lines:
as §2

The target in assay [10] is T1, D(2) dopamine receptor. The assay is described as follows: Neuroleptic activity in terms of [3H]spiroperidol binding to dopamine receptor D2 in rat striatal membrane. In kind it is cell membranes. In a few lines:
as §1

Assay [11] concerns Rattus norvegicus. Description: Effective dose for apomorphine induced circling behavior was determined in rats after subcutaneous administration of the compound. The format is functional. The following applies: sc.
The subject of assay [12] is Monkey. The assay is described as follows: Antagonist action in tail-flick antagonism vs morphine, in rhesus monkeys, compound was injected subcutaneously; Not Active. The following applies: Cercopithecidae. The format is functional, organism-based.
The species entered for assay [13] is Rattus norvegicus. Description: Agonist/antagonist and antinociceptive profile was assessed in a hotplate assay.
The test system of assay [14] is Rattus norvegicus. Description: Antagonist and antinociceptive profile was evaluated in a paraphenylquinone assay after subcutaneous injection. The following applies: sc.
Setting [15] is: Rattus norvegicus, sc, read-out: ED50.
[16] abbreviates: Rattus norvegicus, read-out: ED50.

Each structure is given as a SMILES string. Activity calls are given as the source filed them. No cut-off for these calls is given here.

T1 sequence (P61169 whole entry): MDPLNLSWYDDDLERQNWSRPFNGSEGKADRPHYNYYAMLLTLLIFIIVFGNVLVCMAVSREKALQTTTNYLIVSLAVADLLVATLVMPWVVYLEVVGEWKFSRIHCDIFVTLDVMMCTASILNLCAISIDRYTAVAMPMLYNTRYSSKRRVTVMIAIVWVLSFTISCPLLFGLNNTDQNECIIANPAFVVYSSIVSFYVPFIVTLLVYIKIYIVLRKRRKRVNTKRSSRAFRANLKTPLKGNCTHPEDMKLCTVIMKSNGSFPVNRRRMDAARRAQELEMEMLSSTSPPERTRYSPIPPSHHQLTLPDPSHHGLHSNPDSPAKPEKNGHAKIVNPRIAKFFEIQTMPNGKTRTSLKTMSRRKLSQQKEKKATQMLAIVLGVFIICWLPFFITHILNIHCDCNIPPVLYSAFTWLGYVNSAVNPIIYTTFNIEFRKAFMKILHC
T2 sequence (P33535 whole entry): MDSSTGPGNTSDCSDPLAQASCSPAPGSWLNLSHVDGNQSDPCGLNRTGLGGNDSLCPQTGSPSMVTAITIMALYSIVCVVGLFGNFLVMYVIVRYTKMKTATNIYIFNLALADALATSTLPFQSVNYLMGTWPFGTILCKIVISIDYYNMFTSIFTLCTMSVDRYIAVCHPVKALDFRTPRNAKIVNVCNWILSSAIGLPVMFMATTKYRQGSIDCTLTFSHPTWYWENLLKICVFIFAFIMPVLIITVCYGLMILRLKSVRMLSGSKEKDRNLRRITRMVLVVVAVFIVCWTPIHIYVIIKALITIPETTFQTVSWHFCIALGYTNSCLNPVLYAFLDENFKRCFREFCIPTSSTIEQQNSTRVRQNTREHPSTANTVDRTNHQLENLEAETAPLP

On to `CCC(=O)O[C@]1(c2ccccc2)CCN(CCCC(=O)c2ccc(F)cc2)C[C@H]1C`, for which the ED50 in the assay with Rattus norvegicus [1] (setting [15]) is more than 12 µmol/kg; with Rattus norvegicus [4] (setting [15]), 2.9 µmol/kg; in the assay listed under Rattus norvegicus [6] (setting [16]), more than 72.9 µmol/kg. For the same molecule, the ED50 result with Monkey [2] is “inactive”. The molecule further yielded an IC50 at D(2) dopamine receptor [3] of 147 nM. This molecule gave an Activity in the assay filed under Rattus norvegicus [5] of more than 60.8.

As for `CCC(=O)O[C@@]1(c2ccccc2)CCN(CCCC(=O)c2ccc(F)cc2)CC1C` (mixture of isomers), the IC50 amounted to 9.5 nM at Mu-type opioid receptor [7] and 53.8 nM on D(2) dopamine receptor [3]. Moreover, the ED50 in the assay with Rattus norvegicus [1] is 3.9 µM/kg; with Monkey [8], more than 60.8 µmol/kg; in the assay on Rattus norvegicus [4] (setting [15]) it was 0.2 µmol/kg; in the assay filed under Rattus norvegicus [6] (setting [16]), 1.6 µmol/kg. Moreover, the Activity in the assay filed under Rattus norvegicus [5] is on record as 1.7.

`CCC(=O)O[C@@]1(c2ccccc2)CCN(CCCC(=O)c2ccc(F)cc2)CC1C` (single isomer, unassigned; (+)): the values for the ED50 in the assay with Rattus norvegicus [1], in the assay with Rattus norvegicus [4] and in the assay listed under Rattus norvegicus [6] were 1.6 µM/kg, 0.2 µM/kg and 0.9 µM/kg, respectively. Besides, the IC50 on Mu-type opioid receptor [9] was 6.1 nM; at D(2) dopamine receptor [10] it was 43.3 nM. The Activity in the assay listed under Rattus norvegicus [5] is on record as 0.8.

Turning to `O=C(CCCN1CCC(O)(c2ccc(Cl)cc2)CC1)c1ccc(F)cc1` [HALOPERIDOL], in the assay with Rattus norvegicus [11], the ED50 was found to be 0.1 µmol/kg.

Regarding `CN1CC[C@]23c4c5ccc(O)c4O[C@H]2[C@@H](O)C=C[C@H]3[C@H]1C5` [MORPHINE], the ED50 entry in the assay on Monkey [12] was “inactive”. The ED50 in the assay filed under Rattus norvegicus [13] is 2.9 µmol/kg; in the assay with Rattus norvegicus [14] it was 0.4 µmol/kg. In the assay filed under Rattus norvegicus [5], this molecule gave an Activity of 10.6.

Values taken from ChEMBL document CHEMBL1125722 (J Med Chem, 1991).
